The source made the active and inactive calls.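 The calls were made as follows: active = compounds lowering cell ATP signal with fitted IC50 at most twice the highest tested dose; inconclusive = flat fit with 30 to 70% signal loss, or poor fit; inactive = the rest.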
Key:
[1] = toxicity to human HeLa cells – cell-based, CellTiter-Glo luminescence, dry powder samples, cytotoxicity control for pyoverdine inhibitor project, dose response (AID 623950); conditions: HeLa viability, CellTiter-Glo ATP luminescence; at 50 µM (top of the series)
Summary of the method: (§1)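 Test system: HeLa cells | Amount: 2,500 cells per well | Buffer or medium: Phenol red-free DMEM with 10% fetal bovine serum | Compound: Threefold compound dilution series | Incubation: Cell growth 24 h at 37 °C, then 48 h compound exposure | Detection: CellTiter-Glo luminescence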

[2] = tested on: HeLa viability, CellTiter-Glo ATP luminescence; assay: as above
Summary of the method: as §1

Cc1cccc(C(C#N)c2ccc(Cl)cc2)n1 (stereo not drawn)
activity change, negative = toxicity [1]: -4.38% (inactive)

N#CC(c1cccc(Cl)n1)c1ccc(Cl)cc1F (stereo not drawn)
activity change, negative = toxicity [1]: -3.91% (inactive)

N#CC(CC1CC1)c1ccc(Cl)cc1 (stereo not drawn)
activity change, negative = toxicity [1]: 4.91% (inactive)

CCCCC(C#N)c1ccc(Cl)cc1F (stereo not drawn)
activity change, negative = toxicity [1]: -1.43% (inactive)

CC(C#N)(c1ccc(Cl)cc1)c1ccc(C(F)(F)F)cn1 (stereo not drawn)
activity change, negative = toxicity [1]: -9.2% (inactive)

CCCC(C#N)c1ccc(Cl)cc1 (stereo not drawn)
activity change, negative = toxicity [1]: 2.14% (inactive)

N#CC(c1ccc(C(F)(F)F)cc1)c1ccc(C(F)(F)F)c(Cl)n1 (stereo not drawn)
IC50 [2]: 38.1 µM

N#CC(c1ccc(C(F)(F)F)cc1)c1cccc(C(F)(F)F)n1 (stereo not drawn)
IC50 [2]: > 100 µM (inactive)

N#Cc1cccc(C(C#N)c2ccc(Cl)cc2)n1 (stereo not drawn)
activity change, negative = toxicity [1]: -0.235% (inactive)

N#CC(c1ccc(Cl)cc1Cl)c1ncccc1Cl (stereo not drawn)
activity change, negative = toxicity [1]: -10.4% (inactive)

Cc1ccc(C(C#N)c2ccc(Cl)cc2)nc1 (stereo not drawn)
activity change, negative = toxicity [1]: 4.52% (inactive)

N#CC(c1ccc(Cl)cc1)c1ncccc1Cl (stereo not drawn)
activity change, negative = toxicity [1]: -0.68% (inactive)

Cc1ccc(C(C#N)c2ccc(F)cc2)nc1C#N (stereo not drawn)
activity change, negative = toxicity [1]: -12.8% (inactive)

N#CC(c1ccc(Cl)cc1)c1ccc(C(F)(F)F)cn1 (stereo not drawn)
activity change, negative = toxicity [1]: -0.58% (inactive)

CCCCC(C#N)c1ccc(F)cc1 (stereo not drawn)
activity change, negative = toxicity [1]: 4.15% (inactive)

N#CC(c1ccc(C(F)(F)F)c(Cl)n1)c1ccc(Cl)cc1F (stereo not drawn)
IC50 [2]: 48.4 µM

CCCCC(C#N)c1ccccc1OC(F)(F)F (stereo not drawn)
activity change, negative = toxicity [1]: 8.75% (inactive)

N#Cc1cccc(C(C#N)c2ccccc2OC(F)(F)F)n1 (stereo not drawn)
activity change, negative = toxicity [1]: -3.3% (inactive)

N#CC(c1ccc(F)cc1)c1cccc(C(F)(F)F)n1 (stereo not drawn)
activity change, negative = toxicity [1]: 4.89% (inactive)

Cc1ccc(C(C#N)c2ccccc2OC(F)(F)F)nc1C#N (stereo not drawn)
activity change, negative = toxicity [1]: -0.14% (inactive)

N#CC(c1ccc(C(F)(F)F)c(Cl)n1)c1ccccc1OC(F)(F)F (stereo not drawn)
activity change, negative = toxicity [1]: -4.77% (inactive)

N#CC(c1ccc(C(F)(F)F)c(Cl)n1)c1ccc(Cl)cc1Cl (stereo not drawn)
IC50 [2]: 26.7 µM

COc1cccc(C(C#N)c2ccc(F)cc2)n1 (stereo not drawn)
activity change, negative = toxicity [1]: -7.47% (inactive)

CCCCC(C#N)c1ccc(Cl)cc1 (stereo not drawn)
activity change, negative = toxicity [1]: 1.19% (inactive)

N#Cc1cccc(C(C#N)c2ccc(Cl)cc2F)n1 (stereo not drawn)
activity change, negative = toxicity [1]: 4.41% (inactive)

N#CC(c1cccc(C(F)(F)F)n1)c1ccccc1OC(F)(F)F (stereo not drawn)
activity change, negative = toxicity [1]: 6.21% (inactive)

N#CC(c1ccc(F)cc1)c1ccc(C(F)(F)F)c(Cl)n1 (stereo not drawn)
IC50 [2]: 35.7 µM

N#Cc1cccc(C(C#N)c2ccc(Cl)cc2Cl)n1 (stereo not drawn)
activity change, negative = toxicity [1]: 7.33% (inactive)

N#CC(c1cccc(C(F)(F)F)n1)c1ccc(Cl)cc1F (stereo not drawn)
activity change, negative = toxicity [1]: -5.15% (inactive)

N#CC(c1ccc(Cl)cc1)c1ccc(Cl)cn1 (stereo not drawn)
activity change, negative = toxicity [1]: -2.34% (inactive)

CCCCC(C#N)c1ccc(C(F)(F)F)cc1 (stereo not drawn)
activity change, negative = toxicity [1]: 4.97% (inactive)

CCCCC(C#N)c1ccc(Cl)cc1Cl (stereo not drawn)
activity change, negative = toxicity [1]: 0.128% (inactive)

N#CC(c1cccc(Cl)n1)c1ccc(Cl)cc1Cl (stereo not drawn)
IC50 [2]: > 100 µM (inactive)

N#CC(c1cccc(Cl)n1)c1ccccc1OC(F)(F)F (stereo not drawn)
activity change, negative = toxicity [1]: -11% (inactive)

CC(C)CC(C#N)c1ccc(Cl)cc1 (stereo not drawn)
activity change, negative = toxicity [1]: -0.673% (inactive)

Cc1ccc(C(C#N)c2ccc(Cl)cc2)nc1C#N (stereo not drawn)
IC50 [2]: > 100 µM (inactive)

N#CC(c1ccc(Cl)cc1)c1cccc(C(F)(F)F)n1 (stereo not drawn)
activity change, negative = toxicity [1]: -8.05% (inactive)

N#CC(c1ccc(C(F)(F)F)cc1)c1cccc(Cl)n1 (stereo not drawn)
activity change, negative = toxicity [1]: -3.15% (inactive)

Source: PubChem BioAssay AID623950 (Broad Institute, 2012)
